A selection: hits, their analogues and other compounds. The true share with any hit is near 4.3%.
TAAR1 ag = human TAAR1 agonists, primary screen, Fluo-8 calcium fluorescence, CHO RD-HGA16 cells; vehicle wells 0%, saturating PEA agonist 100%; AID 624467, 2012; activation, % at 3 µM; Trace amine-associated receptor 1 (Homo sapiens), Q96RJ0; actives 0.99% (n = 360,000);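 active means activation above the mean activation of all test compounds in the run plus 3 SD, cut at about 38% in these data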
Target sequence (Q96RJ0 whole entry, looked up): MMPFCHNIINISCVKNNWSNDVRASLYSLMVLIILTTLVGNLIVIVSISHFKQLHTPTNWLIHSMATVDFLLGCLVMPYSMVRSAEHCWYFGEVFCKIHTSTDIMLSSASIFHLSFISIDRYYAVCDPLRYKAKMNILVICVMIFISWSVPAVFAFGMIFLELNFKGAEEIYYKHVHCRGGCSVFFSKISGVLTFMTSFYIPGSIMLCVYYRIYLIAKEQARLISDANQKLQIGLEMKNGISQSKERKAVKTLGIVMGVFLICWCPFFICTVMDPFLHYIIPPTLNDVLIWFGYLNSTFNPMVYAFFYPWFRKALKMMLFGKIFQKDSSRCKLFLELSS
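Assay system: CHO-derived RD-HGA16 cells with stable Gα16 and human TAAR1; timing: 17-24 h seeding, 75 min 37 °C dye, 30 min RT; read-out: % activation from peak over basal fluorescence ratio, DMSO-to-PEA scaled; measured by: kinetic Fluo-8 calcium fluorescence; benchmarks: low control DMSO, high control PEA (EC100); doses: 3 µM single concentration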
GalR3 antag = GalR3 antagonists in HEK293 cells, primary screen, cell-based, fluorescence readout; Galanin receptor type 3 (Homo sapiens), O60755; AID 651719, 2012; HEK293 GalR3-CNG cAMP membrane potential fluorescence; galR3 body fused to GalR1 C-terminus; actives 0.44% (n = 360,000); inhibition, % at 3 µM;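 active means inhibition above the screen-wide average plus 3 SD, cut at about 13% in these data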;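 further: forskolin and galanin both at EC90 stimulate the cells; cAMP rise reported by CNG channel membrane potential dye signal; 0% = forskolin plus galanin with DMSO and 100% = forskolin alone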
Target sequence (O60755 1-299 limits assumed): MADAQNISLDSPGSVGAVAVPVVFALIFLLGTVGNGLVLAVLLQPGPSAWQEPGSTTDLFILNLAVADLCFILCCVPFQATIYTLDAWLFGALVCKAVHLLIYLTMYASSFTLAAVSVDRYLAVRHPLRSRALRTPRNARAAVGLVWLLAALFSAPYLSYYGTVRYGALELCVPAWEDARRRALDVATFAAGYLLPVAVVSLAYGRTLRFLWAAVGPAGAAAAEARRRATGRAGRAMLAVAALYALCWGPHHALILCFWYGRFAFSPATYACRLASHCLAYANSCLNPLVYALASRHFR
TAAR1 antagonist = human TAAR1 antagonists, primary screen, Fluo-8 calcium fluorescence, CHO RD-HGA16 cells; Trace amine-associated receptor 1 (Homo sapiens), Q96RJ0; antagonist; inhibition, % at 3 µM; actives 1.5% (n = 360,000); AID 624466, 2012;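 active means inhibition above a per-plate cutoff, the mean inhibition of test compounds on that plate plus 3 SD, cut at about 49% in these data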;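 further: 0% = DMSO plus EC80 beta-PEA response and 100% = DMSO alone without agonist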
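Material: RD-HGA16 CHO cells with stable hTAAR1 and Gα16; Dosing: single nominal final test compound concentration of 3 µM; Schedule: seeding 17-24 h prior, 75-min 37 °C, 30-min RT dye loading; Detection: kinetic Fluo-8 calcium fluorescence measurement; Measure: % inhibition from peak post-agonist over basal fluorescence ratio; Benchmarks: vehicle and agonist controls.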
CHO parental Ca = ATP-evoked calcium signal inhibitors, parental CHO, primary screen, counter-screen for OX1R antagonist project, cell-based, fluorescence, Fluo-8 calcium dye | parental CHO-K1, ATP-induced calcium, Fluo-8 fluorescence | inhibition, % at 5.6 µM | actives 0.63% (n = 330,000);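 active means inhibition above that plate's mean sample inhibition plus 3 SD, cut at about 26% in these data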;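 further: 0% = ATP-challenged DMSO wells and 100% = DMSO wells without ATP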
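Assay system: parental CHO cells; Read-out basis: percent inhibition of ATP-evoked calcium rise, normalized to controls; Benchmarks: ATP and no-ATP DMSO wells; Compound dosing: single nominal dose of 5.6 µM per compound; Signal: Fluo-8 calcium dye fluorescence; Also added: ATP as calcium-mobilizing challenge; Repeats: singlicate.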
OX1R antag-1 = OX1R (HCRTR1) antagonists, primary screen, fluorescence, CHO/OX1R cells, Fluo-8 calcium, orexin A; actives 0.43% (n = 330,000); AID 434989, 2010; Fluo-8 calcium fluorescence; inhibition, % at 5 µM; Orexin/Hypocretin receptor type 1 (Homo sapiens), O43613;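 active means inhibition above its plate's threshold, mean inhibition of all tested compounds on the plate plus 3 SD, cut at about 37% in these data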;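 further: 0% = orexin A challenge wells and 100% = SB-334867-A antagonist wells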
OX1R antag-2 = antagonists of human orexin 1 receptor (OX1R). Orexin/Hypocretin receptor type 1 (Homo sapiens), O43613. OX1R-expressing cells, FRET antagonist read-out. inhibition, % at 6.6 µM. actives 1.8% (n = 330,000). AID 485270, 2010; in the data active means inhibition mostly above about 38%, no sharp cut-off; inactive means mostly below about 40%;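 further: 0% = agonist challenge alone and 100% = reference antagonist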
* = called active by the depositor.

Results for O/N=C/c1cccc[n+]1CCCCCC[n+]1ccccc1/C=N/O ?
TAAR1 ag: 1.6; GalR3 antag: -2.7; TAAR1 antagonist: 2.9

Results for CC1=Nc2ccccc2/C1=C\c1sc(Nc2ccc(C)cc2)nc1O ?
TAAR1 ag: 3.5; GalR3 antag: -1.3; TAAR1 antagonist: 41.2; CHO parental Ca: -24.7; OX1R antag-1: -5.1; OX1R antag-2: 25.4

Results for C[C@@H]1CN([C@@H](C)CO)C(=O)c2cc(Br)cnc2O[C@@H]1CN(C)Cc1cncnc1 ?
TAAR1 ag: 1.3; GalR3 antag: -2.8; TAAR1 antagonist: 6.5

How did CC[C@H](C)[C@H](NC(=O)c1ccc(Cl)cc1)C(=O)OCC(=O)c1ccc2c(c1)NC(=O)CO2 do in these assays?
TAAR1 ag: 10.5; GalR3 antag: -7.6; TAAR1 antagonist: 43.2; CHO parental Ca: 83.0*; OX1R antag-1: 59.0*; OX1R antag-2: 20.3

How did C=CCC[C@H](Cc1ccc(F)cc1)C(=O)OC[C@@H](NC(=O)[C@@H](CC=C)CC(=O)N(CCO)Cc1ccccc1)C(C)(C)C do in these assays?
TAAR1 ag: 13.0; GalR3 antag: -7.6; TAAR1 antagonist: 34.8; CHO parental Ca: -8.9; OX1R antag-1: 2.3; OX1R antag-2: 9.3

What do the screens show for `COc1ccc2c(-c3ccc(S(N)(=O)=O)cc3)c(-c3ccc(S(C)(=O)=O)cc3)sc2c1`?
TAAR1 ag: 5.5; GalR3 antag: -6.5; TAAR1 antagonist: 35.9; CHO parental Ca: 24.4; OX1R antag-1: 20.0; OX1R antag-2: 2.5

How did COc1ccccc1C(=O)NNC(=S)NC(=O)c1ccco1 do in these assays?
TAAR1 ag: 40.0*; GalR3 antag: -1.6; TAAR1 antagonist: 24.2; CHO parental Ca: 30.6; OX1R antag-1: 49.7*; OX1R antag-2: 27.7

Results for CC(=O)Oc1cc(C)c(Cl)c2c(OC(C)=O)cc(C(C)=O)c(O)c12 ?
TAAR1 ag: 2.2; GalR3 antag: -8.2; TAAR1 antagonist: -2.7

Results for COc1ccc(NC(=O)N2CCN(C(=O)c3ccco3)CC2)c(OC)c1 ?
TAAR1 ag: 3.3; GalR3 antag: -3.2; TAAR1 antagonist: -8.2; CHO parental Ca: 0.3; OX1R antag-1: 9.9; OX1R antag-2: 3.8

Results for CCOC(=O)c1ccc(NS(=O)(=O)c2ccc3oc(=O)[nH]c3c2)cc1 ?
TAAR1 ag: -2.1; GalR3 antag: -9.0; TAAR1 antagonist: 9.1; CHO parental Ca: 12.5; OX1R antag-1: 1.0; OX1R antag-2: 11.4

Results for CCOc1cc(CNc2ccc3cn[nH]c3c2)ccc1OC ?
TAAR1 ag: 13.4; GalR3 antag: -0.6; TAAR1 antagonist: -18.2; CHO parental Ca: -11.8; OX1R antag-1: -35.4; OX1R antag-2: 7.6

How did O=C(O)c1ccc(N2C(=O)CC(SC(=NCc3ccc4c(c3)OCO4)Nc3ccccc3)C2=O)cc1 (stereo not drawn) do in these assays?
TAAR1 ag: -0.7; GalR3 antag: -2.5; TAAR1 antagonist: -4.3; CHO parental Ca: -2.2; OX1R antag-1: -0.2; OX1R antag-2: 6.9

How did COc1ccccc1N1CCN(C(=O)C2CCN(S(=O)(=O)c3ccc4c(c3)CC(C)N4C(C)=O)CC2)CC1 (stereo not drawn) do in these assays?
TAAR1 ag: 10.1; GalR3 antag: -1.8; TAAR1 antagonist: 24.1; CHO parental Ca: -19.1; OX1R antag-1: -37.6; OX1R antag-2: 8.6

What do the screens show for `CCOC(=O)CN1C(=O)N[C@@H](c2ccccc2)[C@H](C(C)=O)[C@H]1C`?
TAAR1 ag: 1.9; GalR3 antag: 7.8; TAAR1 antagonist: -1.7; CHO parental Ca: -1.4; OX1R antag-1: -4.5; OX1R antag-2: 14.8

Results for COCCCNC(=O)CCc1nc(-c2ccccc2Cl)no1 ?
TAAR1 ag: 0.2; GalR3 antag: 3.3; TAAR1 antagonist: -11.4; CHO parental Ca: -8.5; OX1R antag-1: -18.3; OX1R antag-2: 6.7

How did Cc1cc(NC(=O)c2oc3ccccc3c2C)ccc1-n1cnnn1 do in these assays?
TAAR1 ag: 5.2; GalR3 antag: -5.8; TAAR1 antagonist: 5.6; CHO parental Ca: -17.3; OX1R antag-1: -4.7; OX1R antag-2: 38.5*

Results for COc1ccc(C(=O)Nc2ccc(-c3ccc(C)o3)cc2)cc1S(=O)(=O)N1CCOCC1 ?
TAAR1 ag: 17.4; GalR3 antag: 93.6*; TAAR1 antagonist: 67.8*; CHO parental Ca: 10.8; OX1R antag-1: -2.2; OX1R antag-2: 40.7

What do the screens show for `CCc1ccc2c(c1)Sc1ccccc1CC2N1CCN(C)CC1` (stereo not drawn)?
TAAR1 ag: 43.2*; GalR3 antag: -9.8; TAAR1 antagonist: 9.6; CHO parental Ca: -3.4; OX1R antag-1: -18.9; OX1R antag-2: -2.4

What do the screens show for `COc1cc2c(C(=O)N3CCOCC3)c(CSc3ccccc3)n(C)c2cc1Br`?
TAAR1 ag: 6.3; GalR3 antag: 0.2; TAAR1 antagonist: 18.5; CHO parental Ca: -41.1; OX1R antag-1: -9.2; OX1R antag-2: 56.5*

How did N#C/C(=C\c1ccc(-c2nc3ccccc3s2)o1)C(N)=O do in these assays?
TAAR1 ag: 7.9; GalR3 antag: 0.9; TAAR1 antagonist: 30.5; CHO parental Ca: -18.7; OX1R antag-1: 26.5; OX1R antag-2: 51.7*

Results for COc1ccccc1-c1cc(SC)c(C#N)c(=O)o1 ?
TAAR1 ag: 1.4; GalR3 antag: 3.2; TAAR1 antagonist: -11.3; CHO parental Ca: 5.1; OX1R antag-1: -7.0; OX1R antag-2: 51.3*

How did O=C(c1cccc(NS(=O)(=O)c2ccc(Br)cc2)c1)N1CCN(c2ccccc2O)CC1 do in these assays?
TAAR1 ag: 8.4; GalR3 antag: -2.2; TAAR1 antagonist: 8.4

How did CC(C)OC1=CC(=O)OC(c2cccc(Cl)c2)C1 (stereo not drawn) do in these assays?
TAAR1 ag: -1.2; GalR3 antag: -9.2; TAAR1 antagonist: -4.2

What do the screens show for `O=C(NCCN1C(=O)S/C(=C\c2ccc(OC(F)F)cc2)C1=O)C1=COCCO1`?
CHO parental Ca: -29.6; OX1R antag-1: -29.1; OX1R antag-2: 27.9

What do the screens show for `CCC1(c2ccc(F)cc2)NC(=O)N(CC(=O)Nc2ccc(-c3nc4ccc(C)cc4s3)cc2)C1=O` (stereo not drawn)?
TAAR1 ag: 2.8; GalR3 antag: 1.0; TAAR1 antagonist: 23.6; CHO parental Ca: 10.5; OX1R antag-1: 5.6; OX1R antag-2: 2.1

What do the screens show for `COc1ccc(NC(=O)COC(=O)C2CCN(C(=O)c3ccc(Cl)cc3)CC2)c([N+](=O)[O-])c1`?
TAAR1 ag: 0.5; GalR3 antag: -4.8; TAAR1 antagonist: -3.4; CHO parental Ca: -18.2; OX1R antag-1: 10.4; OX1R antag-2: 37.6*

Source: PubChem (The Scripps Research Institute Molecular Screening Center)
